Data published in ChEMBL document CHEMBL1138023, “Macrocyclic ketone analogues of halichondrin B” (Bioorg Med Chem Lett, 2004).

Assays:
DLD-1 = test: In vitro inhibitory concentration required to inhibit the growth of DLD-1 cells under continuous exposure conditions for 3-4 days; format: functional, cell-based; details: Homo sapiens
How it was run: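 Human colon cancer DLD-1 cells grown under continuous drug exposure for 3–4 days. Growth inhibition measured and IC50 reported ± SEM, n = number of experiments.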

U-937 [1] = test: In vitro inhibitory concentration required to inhibit the growth of U937 cells was determined at 10 hr by mitotic block reversibility assay; format: functional; details: Homo sapiens, U-937, 10 h
How it was run: (§1)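 Human histiocytic lymphoma U937 cells, read by flow cytometry. Scores whether a complete mitotic block is maintained 10 h after drug washout.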

[2] = In vitro reversibility ratio in U937 cells; format: functional, U-937; how it was run: as §1
P388 = test: Fold resistance calculated as the inhibition concentration ratio between retrovirally transformed murine P388/VMDRC.04 and parental P388 cells; format: functional
How it was run: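 Readout of P-glycoprotein (PgP) susceptibility: IC50 in the retrovirally transformed P388/VMDRC.04 line divided by IC50 in parental P388 cells, giving fold resistance.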

U-937 [3] = test: In vitro inhibitory concentration required to inhibit the growth of U937 cells was determined at 0 hr by mitotic block reversibility assay; format: functional; details: Homo sapiens, U-937, 0 h

SMILES | IC50 (DLD-1) [nM] | IC99 (U-937 [1]) [µM] | Reversibility ratio [2] | FR (P388) | IC99 (U-937 [3]) [µM]
C=C1C[C@@H]2CC[C@@]34C[C@@H]5O[C@@H]6C(O[C@H]7CC[C@H](CC(=O)C[C@@H]8[C@@H](OC)[C@@H](C[C@H](O)COS(=O)(=O)c9ccc(C)cc9)O[C@H]8C[C@H]8O[C@@H](CC[C@@H]1O2)C[C@@H](C)C8=C)O[C@@H]7[C@@H]6O3)[C@H]5O4 | 2 | 0.03 | 4 | 2.4 | 0.007
C=C1C[C@@H]2CC[C@@]34C[C@@H]5O[C@@H]6C(O[C@H]7CC[C@H](CC(=O)C[C@@H]8[C@@H](OC)[C@@H](C[C@H](O)CNC(=O)c9ccc(Cl)cc9)O[C@H]8C[C@H]8O[C@@H](CC[C@@H]1O2)C[C@@H](C)C8=C)O[C@@H]7[C@@H]6O3)[C@H]5O4 | 0.69 | 0.02 | 7 | 5.9 | 0.003
C=C1C[C@@H]2CC[C@@]34C[C@@H]5O[C@@H]6C(O[C@H]7CC[C@H](CC(=O)C[C@@H]8[C@@H](OC)[C@@H](C[C@H](O)CSc9ccc(OC)cc9)O[C@H]8C[C@H]8O[C@@H](CC[C@@H]1O2)C[C@@H](C)C8=C)O[C@@H]7[C@@H]6O3)[C@H]5O4 | 0.71 | 0.03 | 10 | 1.7 | 0.003
C=C1C[C@@H]2CC[C@@]34C[C@@H]5O[C@@H]6C(O[C@H]7CC[C@H](CC(=O)C[C@@H]8[C@@H](OC)[C@@H](C[C@H](O)CN=[N+]=[N-])O[C@H]8C[C@H]8O[C@@H](CC[C@@H]1O2)C[C@@H](C)C8=C)O[C@@H]7[C@@H]6O3)[C@H]5O4 | 0.53 | 0.03 | 10 | 1.9 | 0.003
C=C1C[C@@H]2CC[C@@]34C[C@@H]5O[C@@H]6C(O[C@H]7CC[C@H](CC(=O)C[C@@H]8[C@@H](OC)[C@@H](C[C@H](O)CS(=O)(=O)c9ccc(OC)cc9)O[C@H]8C[C@H]8O[C@@H](CC[C@@H]1O2)C[C@@H](C)C8=C)O[C@@H]7[C@@H]6O3)[C@H]5O4 | 0.74 | 0.03 | 10 | 3.4 | 0.003
C=C1C[C@@H]2CC[C@@]34C[C@@H]5O[C@@H]6C(O[C@H]7CC[C@H](CC(=O)C[C@@H]8[C@@H](OC)[C@@H](C[C@H](O)COC(=O)Nc9ccc(Cl)cc9)O[C@H]8C[C@H]8O[C@@H](CC[C@@H]1O2)C[C@@H](C)C8=C)O[C@@H]7[C@@H]6O3)[C@H]5O4 | 1.3 | 0.065 | 22 | 8.6 | 0.003
